In PMC10520980 (European journal of medicinal chemistry, 2022):
Where two headings read alike, the source gives them in different places.

Legend:
NTMT1 and NTMT2 = details: cited from earlier work
NTMT1 [1] = target: T1, NTMT1 (Homo sapiens, UniProt Q9BV86); details: read-out: cellular IC50; HCT116; cited from earlier work
T1 sequence (Q9BV86 1-223): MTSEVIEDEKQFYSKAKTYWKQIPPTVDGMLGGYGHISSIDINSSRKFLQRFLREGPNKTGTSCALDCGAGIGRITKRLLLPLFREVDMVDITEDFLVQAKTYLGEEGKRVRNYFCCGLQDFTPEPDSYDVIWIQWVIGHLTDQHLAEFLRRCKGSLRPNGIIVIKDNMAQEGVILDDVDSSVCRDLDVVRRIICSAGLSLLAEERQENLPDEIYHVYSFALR

NTMT1 [2] = target: T1, NTMT1; details: read-out: cellular IC50; HT29; cited from earlier work
NTMT1 [3] = target: T1, NTMT1; test: Degradation of NTMT1 in HCT116; type: cell-based; details: for DC50: read-out: DC50, NTMT1 degradation, HCT116, 24 h, Western blot; for fold less potent than degrader 1 (DC50): HCT116
How it was run: (§1)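 Cells were seeded at 8×10^4 per well, grown 24 h, then treated with graded concentrations for 24 h or at 50 μM over a time course, with DMSO control. Lysis was in Tris pH 8.0/NaCl/NP-40/Triton buffer, followed by BCA. 20 μg protein was run on 10% SDS-PAGE with PVDF transfer. Membranes were probed with rabbit anti-NTMT1 and anti-β-actin overnight at 4 °C, then chemiluminescence. Densitometry was normalised to DMSO, and DC50 was derived from these values. Triplicates.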

NTMT1 [4] = target: T1, NTMT1; test: Degradation of NTMT1 in HT29; type: cell-based; details: for DC50: read-out: DC50, NTMT1 degradation, HT29, 24 h, Western blot
How it was run: as §1

NTMT2 = NTMT2 (Homo sapiens, UniProt Q5VVY1); test: Selectivity: NTMT2 protein level in HCT116 and HT29; type: cell-based; details: 24 h
Chain of NTMT2 (Q5VVY1 whole entry): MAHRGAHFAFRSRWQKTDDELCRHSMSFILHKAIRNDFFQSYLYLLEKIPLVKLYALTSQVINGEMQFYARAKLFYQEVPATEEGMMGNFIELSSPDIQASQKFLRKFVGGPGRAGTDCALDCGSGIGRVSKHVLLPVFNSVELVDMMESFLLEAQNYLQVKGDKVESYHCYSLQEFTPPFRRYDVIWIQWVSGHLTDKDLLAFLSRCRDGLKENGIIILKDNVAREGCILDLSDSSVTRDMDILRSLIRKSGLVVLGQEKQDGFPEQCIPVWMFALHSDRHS
How it was run: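 HCT116 and HT29 cells were treated with a range of degrader concentrations for 24 h. Lysates were resolved by SDS-PAGE, and NTMT1, NTMT2 and β-actin band regions were cut from the same membrane. These were probed with rabbit anti-NTMT1, anti-NTMT2 and anti-actin, then goat anti-rabbit secondary and chemiluminescence. Triplicates.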

HCT116 = test: Cytotoxicity, WST-8 assay, HCT116; type: cell-based, human; details: HCT116, up to 64 μM, 24 h
How it was run: (§2)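 Cells were seeded at 5×10^3 per well and cultured 24 h. They were then exposed to a range of test compound concentrations or DMSO vehicle. A solution of 5 mM WST-8 plus 0.2 mM 1-methoxyphenazinium salt in 150 mM NaCl was added, followed by 3 h at 37 °C in 5% CO₂. Absorbance was read at 490 nm. Triplicates.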

HT29 = test: Cytotoxicity, WST-8 assay, HT29; type: cell-based, human; details: HT29, up to 64 μM, 24 h
How it was run: as §2

ntmt1 KO HCT116 cells = test: Cell proliferation assay; type: cell-based, human; details: ntmt1 KO HCT116, various concentrations, 72 h
calreticulin (CALR) = test: CALR expression by Western blot; type: cell-based, human; details: HCT116, 25 μM, 24 h
How it was run: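 HCT116 cells were treated at 25 μM for 24 h alongside the inhibitor comparator. Cells were lysed at 4 °C for 1 h in Tris pH 8.0/NaCl/NP-40/Triton X-100 buffer with protease inhibitor, and protein was quantified by BCA. 10 μg protein was run on 8% SDS-PAGE and transferred to PVDF. Blots were probed with rabbit anti-CALR and anti-β-actin, detected by chemiluminescence and quantified by densitometry. Triplicates.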

[5] = target: NTMT1-eGFP fusion protein (Homo sapiens, UniProt Q9BV86); test: NTMT1 degradation visualized by fluorescence; type: cell-based; details: HCT116, 100 μM, 24 h
How it was run: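 HCT116 cells were seeded at 1.5×10^5 per well. After 12 h they were transfected with pEGFP-n1-NTMT1 or empty pEGFP-n1 using Lipofectamine 3000 in reduced-serum medium with 20% FBS, for 8 h. Cells recovered 24 h in complete medium, then received 100 μM degrader or DMSO for 24 h. The GFP fusion was imaged on an inverted fluorescence microscope.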

eGFP = test: Control with plasmid expressing only eGFP in HCT116; type: cell-based, human; details: HCT116, 100 μM, 24 h

NCCCC[C@H](NC(=O)[C@@H]1CCCN1C(=O)Cc1ccc(O)cc1)C(=O)N[C@@H](CCCN=C(N)N)C(N)=O [BM30]
selectivity toward NTMT1 and NTMT2 (NTMT1 and NTMT2): nonselective inhibitor

NCCCC[C@H](NC(=O)[C@@H]1CCCN1C(=O)Cc1cccc2ccccc12)C(=O)Nc1ccccc1C(N)=O [DC541, (S)-N-((S)-6-amino-1-((2-carbamoylphenyl)amino)-1-oxohexan-2-yl)-1-(2-(naphthalen-1-yl)acetyl)pyrrolidine-2-carboxamide]
IC50 (NTMT1 [1]): > 100 µM
IC50 (NTMT1 [2]): ~30 µM

Cc1ncsc1-c1ccc(CNC(=O)[C@@H]2C[C@@H](O)CN2C(=O)[C@H](C(C)C)N2Cc3ccccc3C2=O)c(OCCNC(=O)c2ccccc2NC(=O)[C@H](CCCCN)NC(=O)[C@@H]2CCCN2C(=O)Cc2cccc3ccccc23)c1 [degrader 1, (2S,4R)-N-(2-(2-(2-((S)-6-amino-2-((S)-1-(2-(naphthalen-1-yl)acetyl)pyrrolidine-2-carboxamido)hexanamido)benzamido)ethoxy)-4-(4-methylthiazol-5-yl)benzyl)-4-hydroxy-1-((S)-3-methyl-2-(1-oxoisoindolin-2-yl)butanoyl)pyrrolidine-2-carbox amide]
NTMT1 degradation after pre-treatment with proteasome inhibitor MG-132 (NTMT1 [3]; HCT116, 1 μM MG-132 for 2 h, then 50 μM compound 24 h): completely abolished
NTMT1 level (Western blot) (NTMT1 [3]; HCT116, 25 μM, 24 h): almost depleted
NTMT1 level within 24 h (NTMT1 [3]; HCT116, 50 μM, 24 h): almost completely depleted
DC50 (NTMT1 [3]): 7.53 µM
onset of pronounced change of NTMT1 levels (NTMT1 [4]; HT29, 50 μM): not observed until 6 h
DC50 (NTMT1 [4]): 18.1 µM
degradation of NTMT2 (NTMT2; HCT116, various concentrations): cannot induce degradation of NTMT2
degradation of NTMT2 (NTMT2; HT29, various concentrations): cannot induce degradation of NTMT2
cytotoxicity (cell viability, WST-8) (HCT116): No significant cytotoxicity
cytotoxicity (cell viability, WST-8) (HT29): No significant cytotoxicity
antiproliferative effect on ntmt1 KO cells (ntmt1 KO HCT116 cells): neither compound displayed an antiproliferative effect
CALR expression relative to inhibitor 4 (Western blot) (calreticulin (CALR)): ~ 1.4 fold
fluorescence of NTMT1-eGFP fusion protein [5]: most fluorescence signals were lost
fluorescence of eGFP only (control plasmid) (eGFP): did not show obvious reduction of fluorescence

Cc1ncsc1-c1ccc(CNC(=O)[C@@H]2C[C@@H](O)CN2C(=O)[C@H](C(C)C)N2Cc3ccccc3C2=O)c(OCCOCCNC(=O)c2ccccc2NC(=O)[C@H](CCCCN)NC(=O)[C@@H]2CCCN2C(=O)Cc2cccc3ccccc23)c1 [degrader 2, (2S,4R)-N-(2-(2-(2-(2-((S)-6-amino-2-((S)-1-(2-(naphthalen-1-yl)acetyl)pyrrolidine-2-carboxamido)hexanamido)benzamido)ethoxy)ethoxy)-4-(4-methyl-thiazol-5-yl)benzyl)-4-hydroxy-1-((S)-3-methyl-2-(1-oxoisoindolin-2-yl)butanoyl)pyrrolidine-2-carboxamide]
fold less potent than degrader 1 (DC50) (NTMT1 [3]): ≥ 9 fold
DC50 (NTMT1 [3]): 79.7 µM
DC50 (NTMT1 [4]): 53.7 µM

Cc1ncsc1-c1ccc(CNC(=O)[C@@H]2C[C@@H](O)CN2C(=O)[C@H](C(C)C)N2Cc3ccccc3C2=O)c(OCCOCCOCCOCCNC(=O)c2ccccc2NC(=O)[C@H](CCCCN)NC(=O)[C@@H]2CCCN2C(=O)Cc2cccc3ccccc23)c1 [degrader 3, (2S,4R)-N-(2-((1-(2-((S)-6-amino-2-((S)-1-(2-(naphthalen-1-yl)acetyl)pyrrolidine-2-carboxamido)hexanamido)phenyl)-1-oxo-5,8,11-trioxa-2-azatridecan-13-yl)oxy)-4-(4-methylthiazol-5-yl)benzyl)-4-hydroxy-1-((S)-3-methyl-2-(1-oxoisoindolin-2-yl)butanoyl)pyrrolidine-2-carboxamide]
fold less potent than degrader 1 (DC50) (NTMT1 [3]): ≥ 9 fold
DC50 (NTMT1 [3]): 66.4 µM
DC50 (NTMT1 [4]): 53.7 µM

Cc1ncsc1-c1ccc(CNC(=O)[C@@H]2C[C@H](O)CN2C(=O)[C@H](C(C)C)N2Cc3ccccc3C2=O)c(OCCNC(=O)c2ccccc2NC(=O)[C@H](CCCCN)NC(=O)[C@@H]2CCCN2C(=O)Cc2cccc3ccccc23)c1 [inhibitor 4, (2S,4S)-N-(2-(2-(2-((S)-6-amino-2-((S)-1-(2-(naphthalen-1-yl)acetyl)pyrrolidine-2-carboxamido)hexanamido)benzamido)ethoxy)-4-(4-methylthiazol-5-yl)benzyl)-4-hydroxy-1-((S)-3-methyl-2-(1-oxoisoindolin-2-yl)butanoyl)-pyrrolidine-2-carboxamide]
NTMT1 level relative to DMSO control (NTMT1 [3]; HCT116, 50 μM, 24 h): unable to reduce NTMT1 levels
NTMT1 level relative to DMSO control (NTMT1 [4]; HT29, 50 μM, 24 h): unable to reduce NTMT1 levels
cytotoxicity (cell viability, WST-8) (HCT116): No significant cytotoxicity
cytotoxicity (cell viability, WST-8) (HT29): No significant cytotoxicity
antiproliferative effect on ntmt1 KO cells (ntmt1 KO HCT116 cells): neither compound displayed an antiproliferative effect
